Reference: the EternaBench riboswitch data

Test system: MS2 coat protein
Test: apparent Kd, MS2 coat protein; higher = weaker binding; RNA-MaP array
Method in brief: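 Incubations were done at room temperature with fluorescently labeled MS2 coat protein at 1.5 nM to 3 μM and designed RNAs transcribed on an Illumina sequencing chip from sequenced DNA templates, with or without input ligand. Apparent Kd is the median of binding curves fitted for each cluster. Designs with fewer than 10 measured clusters were excluded.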

[1] = designed as: OFF switch for flavin mononucleotide, no ligand
[2] = ligand present: flavin mononucleotide, designed as: OFF switch for flavin mononucleotide
[3] = designed as: ON switch for flavin mononucleotide, no ligand
[4] = ligand present: flavin mononucleotide, designed as: ON switch for flavin mononucleotide
[5] = designed as: OFF switch for tryptophan, no ligand
[6] = ligand present: tryptophan, designed as: OFF switch for tryptophan
[7] = designed as: ON switch for theophylline, no ligand
[8] = ligand present: theophylline, designed as: ON switch for theophylline

Sequence | apparent Kd [1] | apparent Kd [2] | apparent Kd [3] | apparent Kd [4] | further results
AAGCGCAAAGGAUAUAGCCGAUCCAACAUGAGGAUCACCCAUGUGACUUCCGACAUCAAGCUAGAAGGUUGAUGCA | 0.0476 µM | 0.041 µM | – | – | –
CACCGGAAUGGAGGAUAUCCUACACAUGAGGAUCACCCAUGUUAUUUAUAGCUAUUAAAAGUUCGGGAGAAGGCCAAGCGAUUC | – | – | 0.0287 µM | 0.0132 µM | –
CUAACCACAAUAGGAUAUCGGGCUCGUUUCAUUGCUGCAAAACAUGAGGAUCACCCAUGUCCGUCCGAGAAGGAUUGUAAGAAU | – | – | 0.0921 µM | 0.0148 µM | –
CGUGUACAUGAGGAUCACCCAUGUUAGGAUAUCUUACCAAAGUCGAGGUGACUCCGGGAGAGAAGGAACUGGCA | 0.0786 µM | 0.0791 µM | – | – | –
GAAAAUUCCUAGAAGGCGGAUUAUACUUGGUUGAACAUGAGGAUCACCCAUGUAUCUGGCAAACCCGAGGAUAUAGAUUUUCCA | – | – | 0.0562 µM | 0.0312 µM | –
GGGUGACAUGAGGAUCACCCAUGUCAGGAUAUGGACUCGAAAUUAGGUAUGAAUCACGCCAGAAGGGACCGGGC | 0.055 µM | 0.044 µM | – | – | –
GACGAAUCGGCAGGAUAUCUAGAUGAGCCAGAAUGUAAUUGAGUUGACAUGAGGAUCACCCAUGUAGAGAAGGGCCCAUCCAUU | 0.0121 µM | 0.0207 µM | – | – | –
GUGCUGAAUACGUAGGAUAUAGUGUGUGCGACAUGAGGAUCACCCAUGUAAAUUGCCCAUCAGAGCUAGAAGGACGAAUCUUCGUG | – | – | 0.0155 µM | 0.00878 µM | –
AUCACAUGAGGAUCACCCAUGUUAGGUAGAUGCAGUAAAGUCUAGGAUAUAAGCUUGUGAAGUAGUUAGAAGGAGACACAUGAG | 0.0229 µM | 0.0183 µM | – | – | –
UAAUAUGGAGGAUAUAAAGUCGAAGACAUGAGGAUCACCCAUGUCCUUGGUUGAAAGAGGUUAGAAGGCCAUAGUA | 0.00947 µM | 0.00966 µM | – | – | –
ACUUGUGAGUCGGCCGCCACUCACCGGUAGUGUCACUCGUUCACAAACAUGAGGAUCACCCAUGUGAGGACCGGGACAGUCGGGU | – | – | – | – | apparent Kd [5]: 0.0172 µM; apparent Kd [6]: 0.0258 µM
UCUGCGUCAGUCAGGAUAUGUUGCCAAAUUAUGGCACAGAAGGGACAUGAGGAUCACCCAUGUAGCGUCUCCGU | 0.0102 µM | 0.0104 µM | – | – | –
AAAUAAAUAGCAGGAUAUGGGAAACAUGAGGAUCACCCAUGUCAUAAAUAGCGAAAAUAACACAUCCAGAAGGGCAAGAAUCAA | – | – | 0.412 µM | 0.137 µM | –
ACAUGAGGAUCACCCAUGUACCAAGAACAUUGAUGCCUCCGAGAGGAUAUUUGCGGUAUAACACUAAAGAAGGCUCUACAAGUA | 0.00795 µM | 0.00731 µM | – | – | –
CGACUGAAUAGGCAGUACACAUGAGGAUCACCCAUGUUAGCAAGAAGGCAAGAGCCAGCGGAGCUUGAGGAUAUUGAAGAUCUC | – | – | 0.0272 µM | 0.0274 µM | –
ACAAGGCUUACAGGAUAUGUGCGUCAUACAAAACAUGAGGAUCACCCAUGUGCCCCAGCGUCUUCACAGAAGGGUACAAGCGUU | – | – | 0.0266 µM | 0.0124 µM | –
AAAAGACAUGAGGAUCACCCAUGUAGAGAUACCAGAUGCAUGGACAUCCCUUGGCAGCUCGUCACUUUCUAUAUUUUCCAGACGC | – | – | – | – | apparent Kd [7]: 0.0469 µM; apparent Kd [8]: 0.0219 µM
GCAGUAAGAGAGGAUAUGAUGGACGCAAGGGCGUCAGAAGGCUCUACAUGAGGAUCACCCAUGUGAAGUUCAUA | 0.00612 µM | 0.00652 µM | – | – | –
UAGGUACAUGAGGAUCACCCAUGUCCUAUUACUACAGGAUAUAGCGUGCCUAGAUGGGUGCUAGAAGGGUAGAUCU | – | – | 0.0207 µM | 0.00913 µM | –
GCAUUACAUGAGGAUCACCCAUGUCUAGAUACCAGAUUUGUUUGAAUCCCUUGGCAGCUAGUGGACCACCGUACACGACAUACUA | – | – | – | – | apparent Kd [7]: 0.0451 µM; apparent Kd [8]: 0.0249 µM
CAAGCAUGAGAGAAGGUCCCAUCUAAACAUGAGGAUCACCCAUGUGAUACGGUGCUAUUGUGAAGGAAGGAUAUCUCAGUUAAU | – | – | 0.0617 µM | 0.0168 µM | –
UCGUCGCUUCAGAAGGACAGACAAUCGUGCACUGUAGGAUAUGAGACGCGACAUGAGGAUCACCCAUGUGAACGGUUCGUAUAA | 0.0251 µM | 0.053 µM | – | – | –
ACCAACCACACCCUUCACUGUUUUCGCCGCCGAGGACCGGUACGGCCGCCACUCGUACAAAGACAUGAGGAUCACCCAUGUGCCU | – | – | – | – | apparent Kd [5]: 0.0145 µM; apparent Kd [6]: 0.0214 µM
UAGAAGAACAUGCGGGCUCCGGACGGUGAUACCAGAUCGAAAAGGAUCCCUUGGCAGCACUGCACAUGAGGAUCACCCAUGUGCA | – | – | – | – | apparent Kd (designed as: OFF switch for theophylline, no ligand): 0.0092 µM; apparent Kd (ligand present: theophylline, designed as: OFF switch for theophylline): 0.0158 µM

Sequence | apparent Kd [1] | apparent Kd [2] | apparent Kd [3] | apparent Kd [4] | further results
ACUCGAUUACACAACCCGACAUGAGGAUCACCCAUGUAUCCGAGAAGGGCUAAUAUAUUCAGGAAGCAGGAUAUCGAAUCAAUA | – | – | 0.0875 µM | 0.0505 µM | –
CGGGCGAAGCCUUUCACAUGAGGAUCACCCAUGUCUAAUACGAAGGAUAUCCUCGCCGGAGCUAAGGAGAAGGUCGACAUAGUU | 0.0189 µM | 0.0192 µM | – | – | –
ACCGGACAUGAGGAUCACCCAUGUCUUGCAUAGGUAGGAUAUGAAUCAAGGACUUGAUCAUCAGAAGGACCCAGGC | – | – | 0.00844 µM | 0.00713 µM | –
UCAAGCGAAGGAUAUACAUGAGGAUCACCCAUGUUGGCUAGAAUGAAAGACGGAUUAUGUAGAAGGUCGUGUGC | 0.0203 µM | 0.0176 µM | – | – | –
CUCGUCAACUCGGCCGCCACUGACGUGUGGUCAGGCCUGUAGAAACACAUGAGGAUCACCCAUGUCAGGACCGGGAGCUUUAUUA | – | – | – | – | apparent Kd [5]: 0.0469 µM; apparent Kd [6]: 0.0583 µM
UAACAUGAGGAUCACCCAUGUACGAAGAGGGAAAGAAAAGUCAAGGAUAUGCGGAUUUAACUAGCGCAGAAGGUGAUCUAAGUU | – | – | 0.23 µM | 0.114 µM | –
UCCCUGCAAGGAUAUACAUGAGGAUCACCCAUGUUUACACACGAAAAUUUGGAGAUAGGUAGAAGGUGCAUUUU | 0.0126 µM | 0.0118 µM | – | – | –
AAUCAUAAUAAAGGAUAUACAACACAACAGGUGGUAGAAGGAUAUGGAGAUGGAACACACAUGAGGAUCACCCAUGUAAAUAGC | – | – | 0.013 µM | 0.00995 µM | –
ACUAGACAUGAGGAUCACCCAUGUGAGGAUAUCUUGCUAUGCACUAUGGGCCAACGGAAGAGAAGGCACUGGGA | 0.0457 µM | 0.0932 µM | – | – | –
UGGUAUGAAGGAUAUGACUAAGUUCACAUGAGGAUCACCCAUGUAACGUCCUCGACAUGUUCAGAAGGUCAGGCGA | 0.0117 µM | 0.0114 µM | – | – | –
AUUGAGACCUAGAAGGCGAAAACAUGAGGAUCACCCAUGUAGAUAACACCUACAUGAGCGAAAUACGAGGAUAUAGGAAAACUC | 0.356 µM | 0.351 µM | – | – | –
UGUUGCAGCCACAUGAGGAUCACCCAUGUGCUCAGGAUCGUUGAGGAUAUCGAGGUAGGGUCAGCCGAGAAGGCAAGGGUCGCG | – | – | 0.0105 µM | 0.00864 µM | –
AAUCCAAGAAAUGAUACCAGUCCCACUCAGGACAUGAGGAUCACCCAUGUAAUACAGGGAGACCCUUGGCAGCAUCGAAUAAACA | – | – | – | – | apparent Kd [7]: 0.432 µM; apparent Kd [8]: 0.0827 µM
ACAGUAAAUGUGUAGGAUAUGAACUAAACCACAUGAGGAUCACCCAUGUAACGAUUGGAUGGCCUUCAGAAGGACAGGGUUAUUGC | – | – | 0.304 µM | 0.215 µM | –
CCGUGGCAUCAACAGGAUAUGCUAUCAAAGACAUGAGGAUCACCCAUGUGGGUAUAUUACUUCCGGCAGAAGGGUUUAAGGGUUAC | – | – | 0.0366 µM | 0.0289 µM | –
AUGAUCAUAGUAAGGAUAUCCGGACCAAUAGCAAAGGAGAAGGUACAUGAGGAUCACCCAUGUUUAUUAAUACU | 0.00911 µM | 0.00998 µM | – | – | –
CGCCCAGUUACGGCCGCCACUUCGAUGGCAAAUGUCGAGCCUCCACAUGAGGAUCACCCAUGUCGAAGGACCGGGUACUGCUUGC | – | – | – | – | apparent Kd (designed as: ON switch for tryptophan, no ligand): 0.0319 µM; apparent Kd (ligand present: tryptophan, designed as: ON switch for tryptophan): 0.11 µM
GCCCAUUAAGACAUGAGGAUCACCCAUGUCACCGGGUAUGCCAGAAGGCUCUUAUAGAAGUAACGAGAGGAUAUGGGUGCUACU | – | – | 0.0233 µM | 0.0138 µM | –
GGAAGUGUCUAGGAUAUCCUUCGAUCUAUGGCAGGAGAAGGAGAUACAUGAGGAUCACCCAUGUAGGUACGGGC | 0.0071 µM | 0.00675 µM | – | – | –
GGUCCGACAACAGGAUAUGUCAUACGCUAAUGAACAGAAGGGUUACAUGAGGAUCACCCAUGUGCUUACACAUGCUCCGGAGCA | – | – | 0.0108 µM | 0.0171 µM | –
AUGCUUAAAAUGCUCAAACAUGAGGAUCACCCAUGUGAGGUCAAGGAUAUUAUUUAACUUGUUUAUAAGAAGGUGACCGAAUGA | – | – | 0.0611 µM | 0.0187 µM | –
AACUAACAUAGUUAACAACAUGAGGAUCACCCAUGUCGCAUGUAGGAUAUGGUAGAGGACACAACCCAGAAGGACAUAACAUAA | – | – | 0.0419 µM | 0.0229 µM | –
AGGAACGUAGAGAAGGGAUCAAUUCGGUACAUGAGGAUCACCCAUGUGAUGGCCAAACUUCGAAAUCAGGAUAUCUCAUAAUAC | – | – | 0.0184 µM | 0.0142 µM | –
